Measurements reported in the M2OR odorant receptor database.

How the values were obtained:
Conditions in all cases: stereoisomer not certain
[1] = target: T1, UniProt Q8VG27
T1 sequence (whole entry): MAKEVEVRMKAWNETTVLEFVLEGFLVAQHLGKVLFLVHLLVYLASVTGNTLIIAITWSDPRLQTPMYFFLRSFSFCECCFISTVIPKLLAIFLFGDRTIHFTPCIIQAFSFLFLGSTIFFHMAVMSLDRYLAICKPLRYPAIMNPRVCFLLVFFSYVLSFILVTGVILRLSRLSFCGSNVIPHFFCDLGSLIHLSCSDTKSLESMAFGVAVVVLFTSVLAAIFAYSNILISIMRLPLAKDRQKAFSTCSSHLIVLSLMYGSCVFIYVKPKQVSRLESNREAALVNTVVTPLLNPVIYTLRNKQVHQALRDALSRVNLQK
How it was run: (§1)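 Transient luciferase assays in mammalian cell lines were common, though methods varied by source. The values come from published papers and their supplementary material, with extra details from the original authors when needed. Responsive refers to a measured signal the original authors judged statistically different from baseline, and non-responsive (inactive) to the remainder.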

[2] = target: UniProt Q8VG28
How it was run: as §1

[3] = target: T2, UniProt Q8VG53
T2 sequence (whole entry): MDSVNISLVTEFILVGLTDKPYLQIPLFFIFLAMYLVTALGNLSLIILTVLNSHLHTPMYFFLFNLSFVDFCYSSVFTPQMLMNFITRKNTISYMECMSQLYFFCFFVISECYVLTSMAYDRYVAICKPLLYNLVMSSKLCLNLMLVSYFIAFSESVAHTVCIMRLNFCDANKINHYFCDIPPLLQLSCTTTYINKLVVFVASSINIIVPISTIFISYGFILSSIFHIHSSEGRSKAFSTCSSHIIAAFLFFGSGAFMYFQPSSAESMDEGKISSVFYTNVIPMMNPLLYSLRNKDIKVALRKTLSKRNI
How it was run: as §1

[4] = target: T3, UniProt Q8VG64
T3 sequence (whole entry): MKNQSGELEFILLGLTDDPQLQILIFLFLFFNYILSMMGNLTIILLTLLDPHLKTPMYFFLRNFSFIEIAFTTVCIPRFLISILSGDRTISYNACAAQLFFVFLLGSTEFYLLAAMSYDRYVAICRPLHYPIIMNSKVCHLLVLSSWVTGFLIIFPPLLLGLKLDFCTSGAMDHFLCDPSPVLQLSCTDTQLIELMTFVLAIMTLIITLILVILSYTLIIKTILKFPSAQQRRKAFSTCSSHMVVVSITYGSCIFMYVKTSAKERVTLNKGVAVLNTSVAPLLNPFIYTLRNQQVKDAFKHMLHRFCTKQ
How it was run: as §1

[5] = target: T4, UniProt Q8VGB9
T4 sequence (whole entry): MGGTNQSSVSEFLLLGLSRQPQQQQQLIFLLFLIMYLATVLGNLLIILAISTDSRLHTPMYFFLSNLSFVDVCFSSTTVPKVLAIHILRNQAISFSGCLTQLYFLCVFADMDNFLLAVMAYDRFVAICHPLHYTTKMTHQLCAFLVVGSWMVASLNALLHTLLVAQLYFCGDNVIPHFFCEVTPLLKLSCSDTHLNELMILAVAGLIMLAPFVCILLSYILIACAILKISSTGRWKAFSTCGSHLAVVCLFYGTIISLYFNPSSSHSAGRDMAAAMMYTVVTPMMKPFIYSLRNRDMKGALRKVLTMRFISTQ
How it was run: as §1

[6] = target: T5, UniProt Q8VGC6
T5 sequence (whole entry): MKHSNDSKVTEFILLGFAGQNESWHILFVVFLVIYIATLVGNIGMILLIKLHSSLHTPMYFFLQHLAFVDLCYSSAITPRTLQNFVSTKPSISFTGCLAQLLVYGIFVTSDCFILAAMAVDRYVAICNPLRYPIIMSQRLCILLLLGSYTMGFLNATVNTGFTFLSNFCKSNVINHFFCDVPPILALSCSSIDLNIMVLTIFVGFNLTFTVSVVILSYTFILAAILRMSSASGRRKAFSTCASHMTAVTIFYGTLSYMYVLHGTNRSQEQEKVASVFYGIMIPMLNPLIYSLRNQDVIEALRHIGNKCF
How it was run: as §1

[7] = target: T6, UniProt Q8VGJ3
T6 sequence (whole entry): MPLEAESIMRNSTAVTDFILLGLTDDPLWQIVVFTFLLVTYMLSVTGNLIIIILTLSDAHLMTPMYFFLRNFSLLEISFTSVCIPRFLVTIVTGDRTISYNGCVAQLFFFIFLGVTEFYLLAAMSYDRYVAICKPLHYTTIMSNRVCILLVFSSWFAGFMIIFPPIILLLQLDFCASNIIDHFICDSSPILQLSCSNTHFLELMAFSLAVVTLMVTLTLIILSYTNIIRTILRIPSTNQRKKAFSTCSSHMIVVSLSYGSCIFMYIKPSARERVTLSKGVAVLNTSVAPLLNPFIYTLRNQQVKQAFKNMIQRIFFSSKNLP
How it was run: as §1

[8] = target: T7, UniProt Q8VGL0
T7 sequence (whole entry): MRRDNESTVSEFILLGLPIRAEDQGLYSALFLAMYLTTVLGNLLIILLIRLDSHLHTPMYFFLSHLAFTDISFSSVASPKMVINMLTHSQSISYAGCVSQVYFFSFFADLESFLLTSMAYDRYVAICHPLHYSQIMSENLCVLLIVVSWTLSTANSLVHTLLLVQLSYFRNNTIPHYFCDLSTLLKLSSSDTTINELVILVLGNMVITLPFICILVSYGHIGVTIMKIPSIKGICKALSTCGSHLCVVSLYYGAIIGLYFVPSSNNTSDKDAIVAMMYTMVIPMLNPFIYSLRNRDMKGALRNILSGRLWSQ
How it was run: as §1

[9] = target: T8, UniProt Q8VG49
T8 sequence (whole entry): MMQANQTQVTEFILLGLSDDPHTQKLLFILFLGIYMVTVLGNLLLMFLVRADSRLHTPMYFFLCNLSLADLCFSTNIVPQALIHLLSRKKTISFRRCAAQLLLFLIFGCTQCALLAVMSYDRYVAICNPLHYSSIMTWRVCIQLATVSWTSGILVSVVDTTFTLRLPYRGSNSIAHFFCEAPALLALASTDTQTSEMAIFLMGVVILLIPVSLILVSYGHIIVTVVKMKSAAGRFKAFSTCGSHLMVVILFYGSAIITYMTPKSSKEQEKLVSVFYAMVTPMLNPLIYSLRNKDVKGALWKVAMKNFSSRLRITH
How it was run: as §1

[10] = target: T9, UniProt Q8VG77
T9 sequence (whole entry): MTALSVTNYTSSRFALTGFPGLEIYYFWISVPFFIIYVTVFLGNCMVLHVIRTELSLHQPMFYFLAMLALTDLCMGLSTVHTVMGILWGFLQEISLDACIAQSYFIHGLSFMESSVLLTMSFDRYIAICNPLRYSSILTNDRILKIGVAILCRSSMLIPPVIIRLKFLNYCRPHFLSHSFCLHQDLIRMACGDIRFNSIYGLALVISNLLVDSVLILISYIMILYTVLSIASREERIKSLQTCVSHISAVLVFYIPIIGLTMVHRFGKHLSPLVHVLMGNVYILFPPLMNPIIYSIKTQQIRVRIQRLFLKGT
How it was run: as §1

[11] = target: T10, UniProt Q8VG96
T10 sequence (whole entry): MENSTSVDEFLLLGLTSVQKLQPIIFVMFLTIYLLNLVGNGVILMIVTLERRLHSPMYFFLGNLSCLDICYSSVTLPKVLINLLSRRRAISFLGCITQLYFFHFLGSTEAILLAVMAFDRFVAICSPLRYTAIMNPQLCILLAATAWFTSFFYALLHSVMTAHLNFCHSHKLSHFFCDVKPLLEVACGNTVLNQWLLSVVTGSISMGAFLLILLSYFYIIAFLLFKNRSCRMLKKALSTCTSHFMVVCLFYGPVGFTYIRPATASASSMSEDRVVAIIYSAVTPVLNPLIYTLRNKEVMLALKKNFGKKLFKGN
How it was run: as §1

[12] = target: T11, UniProt Q8VGD7
T11 sequence (whole entry): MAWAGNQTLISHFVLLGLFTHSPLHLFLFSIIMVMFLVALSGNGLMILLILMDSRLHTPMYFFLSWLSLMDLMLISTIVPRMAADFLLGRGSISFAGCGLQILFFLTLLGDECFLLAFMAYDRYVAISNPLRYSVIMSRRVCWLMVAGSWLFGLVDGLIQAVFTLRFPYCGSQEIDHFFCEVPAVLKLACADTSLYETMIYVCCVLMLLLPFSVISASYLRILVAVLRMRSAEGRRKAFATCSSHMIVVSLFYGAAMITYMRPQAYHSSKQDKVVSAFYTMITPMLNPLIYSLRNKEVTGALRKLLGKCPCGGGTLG
How it was run: as §1

[13] = target: T12, UniProt Q8VGH1
T12 sequence (whole entry): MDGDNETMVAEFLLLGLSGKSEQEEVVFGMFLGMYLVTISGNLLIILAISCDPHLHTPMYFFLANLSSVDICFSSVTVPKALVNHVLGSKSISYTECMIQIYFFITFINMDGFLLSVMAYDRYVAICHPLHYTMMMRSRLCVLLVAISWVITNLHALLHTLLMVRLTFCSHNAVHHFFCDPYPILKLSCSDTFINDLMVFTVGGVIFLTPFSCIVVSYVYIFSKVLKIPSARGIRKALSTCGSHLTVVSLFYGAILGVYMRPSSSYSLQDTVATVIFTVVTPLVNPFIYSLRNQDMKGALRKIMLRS
How it was run: as §1

[14] = target: T13, UniProt Q8VGJ1
T13 sequence (whole entry): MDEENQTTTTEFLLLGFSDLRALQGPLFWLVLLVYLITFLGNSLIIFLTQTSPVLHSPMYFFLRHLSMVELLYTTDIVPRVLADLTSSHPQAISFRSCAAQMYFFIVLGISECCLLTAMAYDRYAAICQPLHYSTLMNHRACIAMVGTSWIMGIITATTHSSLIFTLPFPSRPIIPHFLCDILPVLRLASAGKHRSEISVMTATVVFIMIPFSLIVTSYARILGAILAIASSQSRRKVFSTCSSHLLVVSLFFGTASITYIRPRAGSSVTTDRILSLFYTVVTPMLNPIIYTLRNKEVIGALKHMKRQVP
How it was run: as §1

[15] = target: T14, UniProt Q8VGJ5
T14 sequence (whole entry): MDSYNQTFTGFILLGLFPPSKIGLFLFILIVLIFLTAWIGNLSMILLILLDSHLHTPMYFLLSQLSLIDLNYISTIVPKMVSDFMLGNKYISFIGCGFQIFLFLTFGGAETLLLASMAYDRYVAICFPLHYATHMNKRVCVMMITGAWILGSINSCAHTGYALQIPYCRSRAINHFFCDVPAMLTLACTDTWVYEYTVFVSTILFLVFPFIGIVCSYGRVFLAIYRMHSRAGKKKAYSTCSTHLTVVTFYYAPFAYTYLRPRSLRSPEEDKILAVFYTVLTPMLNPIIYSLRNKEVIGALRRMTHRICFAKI
How it was run: as §1

[16] = target: T15, UniProt Q8VGL7
T15 sequence (whole entry): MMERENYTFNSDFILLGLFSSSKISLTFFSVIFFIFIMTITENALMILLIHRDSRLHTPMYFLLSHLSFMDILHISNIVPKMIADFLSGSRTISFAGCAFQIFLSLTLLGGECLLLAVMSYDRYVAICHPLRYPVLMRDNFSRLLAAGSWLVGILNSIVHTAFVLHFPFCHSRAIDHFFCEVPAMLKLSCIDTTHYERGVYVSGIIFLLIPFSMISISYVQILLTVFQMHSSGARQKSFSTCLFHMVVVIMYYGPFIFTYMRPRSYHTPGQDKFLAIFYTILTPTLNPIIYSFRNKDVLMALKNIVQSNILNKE
How it was run: as §1

Measured: odorant receptor agonist call;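 note: active if original authors judged signal statistically different from baseline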

Sequence of UniProt Q8VG28 (Q8VG28 as listed by the source): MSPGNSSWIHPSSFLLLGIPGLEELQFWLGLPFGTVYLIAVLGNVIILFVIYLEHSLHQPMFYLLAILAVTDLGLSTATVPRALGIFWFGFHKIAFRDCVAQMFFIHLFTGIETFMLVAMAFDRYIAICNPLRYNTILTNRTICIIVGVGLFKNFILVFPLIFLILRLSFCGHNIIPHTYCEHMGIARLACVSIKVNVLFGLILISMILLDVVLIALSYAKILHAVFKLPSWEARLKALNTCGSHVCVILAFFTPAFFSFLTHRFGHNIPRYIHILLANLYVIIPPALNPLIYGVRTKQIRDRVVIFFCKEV

CCCCC=O
inactive: [1] | [2] | [3] | [4] | [5] | [6] | [7] | [8]

CCCCOC=O
not listed: [2]
inactive: all other assays above

O=C([O-])CCCCCCCC(=O)[O-].[H+].[H+]
inactive: [1] | [2] | [3] | [4] | [5] | [6] | [7] | [8]

CC(=O)OCc1ccccc1
active: [6] | [15]
not listed: [2]
inactive: all other assays above

CCCCC(=O)CC
active: [6] | [15]
not listed: [2]
inactive: all other assays above

CCCCCCO
active: [5]
inactive: all other assays above

CCCCCOC(=O)CCCCC
not listed: [2]
inactive: all other assays above

CCCC(=O)C(C)=O
not listed: [2]
inactive: all other assays above

CCCCCC=O
active: [10]
not listed: [2]
inactive: all other assays above

CCCCCCCCCO
active: [6]
inactive: all other assays above

CCCCC(=O)O
inactive: all assays above

CCCCCCCCC(=O)O
active: [9] | [6]
not listed: [2]
inactive: all other assays above

O=C([O-])CCCCCCC(=O)[O-].[H+].[H+]
inactive: [1] | [2] | [3] | [4] | [5] | [6] | [7] | [8]

CCCCC(C)=O
active: [5] | [15]
not listed: [2]
inactive: all other assays above

CCCCCCCCS
active: [6]
not listed: [2]
inactive: all other assays above

O=C1Cc2ccccc2O1
not listed: [2]
inactive: all other assays above

CCCCCCC(C)=O
active: [6] | [15]
not listed: [2]
inactive: all other assays above

CCC(=O)O
not listed: [2]
inactive: all other assays above

CCCCCC1=C(C)CCC1=O
active: [15] | [16]
not listed: [2]
inactive: all other assays above

CCC(=O)C(=O)CC
active: [5]
not listed: [2]
inactive: all other assays above
